Data taken from ChEMBL document CHEMBL1926676, “Antimalarial β-carboline and indolactam alkaloids from Marinactinospora thermotolerans, a deep sea isolate” (J Nat Prod, 2011).

How the values were obtained:
[1] = system: SMMC-7721; assay: Cytotoxicity against human SMMC7721 cells after 48 hrs by MTT assay; assay type: functional, cell-based; conditions: SMMC-7721, 48 h
Method in brief: (§1)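 Cells grown in RPMI-1640 with 10% FBS, 37 °C, 5% CO2. Seeded at 2 × 10^3 cells per well and left 12 h. Compounds added in DMSO at various concentrations for 48 h. MTT (1 mg/mL in PBS) then added for 4 h at 37 °C. Formazan dissolved in DMSO and absorbance read.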

[2] = system: NCI-H460; assay: Cytotoxicity against human NCI-H460 cells after 48 hrs by MTT assay; assay type: functional, cell-based; conditions: NCI-H460, 48 h; method in brief: as §1
[3] = system: MDA-MB-231; assay: Cytotoxicity against human MDA-MB-231 cells after 48 hrs by MTT assay; assay type: functional, cell-based; conditions: MDA-MB-231, 48 h; method in brief: as §1
[4] = system: HeLa; assay: Cytotoxicity against human HeLa cells after 48 hrs by MTT assay; assay type: functional, cell-based; method in brief: as §1
[5] = system: SW1990; assay: Cytotoxicity against human SW1990 cells after 48 hrs by MTT assay; assay type: functional, cell-based; conditions: SW1990, 48 h; method in brief: as §1
[6] = system: A549; assay: Cytotoxicity against human A549 cells after 48 hrs by MTT assay; assay type: functional, cell-based; conditions: A549, 48 h; method in brief: as §1
[7] = system: MCF7; assay: Cytotoxicity against human MCF7 cells after 48 hrs by MTT assay; assay type: functional, cell-based; conditions: MCF7, 48 h; method in brief: as §1
[8] = system: DU-145; assay: Cytotoxicity against human DU145 cells after 48 hrs by MTT assay; assay type: functional, cell-based; conditions: DU-145, 48 h; method in brief: as §1
[9] = system: Plasmodium falciparum; assay: Antiplasmodial activity against drug-sensitive Plasmodium falciparum 3D7 assessed as parasitaemia after 72 hrs using SYBR Green 1 staining by fluorescence method; assay type: functional, organism-based; conditions: 3D7, 72 h
Method in brief: (§2)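 Blood-stage P. falciparum cultures at 0.2% parasitemia, 2% hematocrit, given serially diluted compound in quadruplicate; 72 h at 37 °C. Lysis buffer with SYBR Green I (0.2 μL/mL) added, 1 h in dark, then relative fluorescence read. IC50 by nonlinear regression of logistic dose-response curves.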

[10] = system: Plasmodium falciparum; assay: Antiplasmodial activity against multidrug-resistant Plasmodium falciparum Dd2 assessed as parasitaemia after 72 hrs using SYBR Green 1 staining by fluorescence method; assay type: functional, organism-based; conditions: Dd2, 72 h; method in brief: as §2

| Structure (SMILES) | IC50 [1] | IC50 [2] | IC50 [3] | IC50 [4] | IC50 [5] | IC50 [6] | IC50 [7] | IC50 [8] | IC50 [9] | IC50 [10] |
| --- | --- | --- | --- | --- | --- | --- | --- | --- | --- | --- |
| CC(=O)c1nccc2c1[nH]c1ccccc12 | > 50 µM | > 50 µM | > 50 µM | > 50 µM | > 50 µM | > 50 µM | > 50 µM | > 50 µM |  |  |
| CC(=O)c1nc(C(=O)NCCc2ccc(O)cc2)cc2c1[nH]c1ccccc12 | > 50 µM | > 50 µM | > 50 µM | > 50 µM | > 50 µM | > 50 µM | > 50 µM | > 50 µM | 16.6 µM | 15.6 µM |
| CC(=O)c1nc(C(=O)NCCc2ccccc2)cc2c1[nH]c1ccccc12 | > 50 µM | > 50 µM | > 50 µM | > 50 µM | > 50 µM | > 50 µM | > 50 µM | > 50 µM | 3.09 µM | 3.38 µM |
| C=CC(C)(C)c1ccc2c3c(c[nH]c13)C[C@@H](CO)NC(=O)[C@H]([C@@H](C)CC)N2 | > 50 µM | > 50 µM | > 50 µM | > 50 µM | > 50 µM | > 50 µM | > 50 µM | > 50 µM | 20.8 µM | 18.7 µM |
| C=CC(C)(C)c1ccc2c3c(c[nH]c13)C[C@@H](CO[C@@H]1O[C@@H](CO)[C@H](O)[C@@H](O)[C@@H]1O)NC(=O)[C@H]([C@@H](C)CC)N2C | > 50 µM | > 50 µM | > 50 µM | > 50 µM | > 50 µM | > 50 µM | > 50 µM | > 50 µM | 10.4 µM | 5.03 µM |
| COc1ccc(CCNC(=O)c2cc3c([nH]c4ccccc43)c(C(C)=O)n2)cc1 [MARINACARBOLINE A] | > 50 µM | > 50 µM | > 50 µM | > 50 µM | > 50 µM | > 50 µM | > 50 µM | > 50 µM | 36 µM | 1.92 µM |
| CC(=O)c1nc(C(=O)NCCc2c[nH]c3ccccc23)cc2c1[nH]c1ccccc12 [MARINACARBOLINE D] | > 50 µM | > 50 µM | > 50 µM | > 50 µM | > 50 µM | > 50 µM | > 50 µM | > 50 µM | 5.39 µM | 3.59 µM |
| C=CC(C)(C)c1ccc2c3c(c[nH]c13)C[C@@H](CO)NC(=O)[C@H]([C@@H](C)CC)N2C [METHYLPENDOLMYCIN] | > 50 µM | > 50 µM | > 50 µM | > 50 µM | > 50 µM | > 50 µM | > 50 µM | > 50 µM |  |  |
| C=CC(C)(C)c1ccc2c3c(c[nH]c13)C[C@@H](CO)NC(=O)[C@H](C(C)C)N2C [PENDOLMYCIN] | > 50 µM | > 50 µM | > 50 µM | > 50 µM | > 50 µM | > 50 µM | > 50 µM | > 50 µM |  |  |
